Measurements from ChEMBL document CHEMBL5329172, “Chloroacetamide fragment library screening identifies new scaffolds for covalent inhibition of the TEAD·YAP1 interaction” (RSC Med Chem, 2023).
Activity calls are given as the source filed them. The rule behind the calls is not given here.

Columns and labels:
S2 = assay: Inhibition of uPAR (unknown origin) expressed in S2 cells/FAM-labelled alpha-helical peptide AE-147 (unknown origin) protein-protein interaction preincubated for 24 hrs at 4 degree C with uPAR followed by fluorescent labelled AE-147 addition by fluorescence polarization assay; conditions: Homo sapiens
Summary of the method: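 Counter-screen FP: 250 nM uPAR lacking the GPI anchor (from S2 cells) was preincubated with compound for 24 h at 4 °C in PBS with 0.01% Triton X-100. AE-147-FAM peptide was then added at 100 nM final and polarization read at ex 485/em 535 nm.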

Homo sapiens [1] = species: Homo sapiens; assay: (§1) Covalent inhibition of GST-tagged TEAD4 C367S mutant (unknown origin) expressed in Escherichia coli BL21 (DE3)/FAM-labelled YAP1 (60 to 99 residues)(unknown origin) protein-protein interaction assessed as protein-compound adduct formation at 100 uM incubated for 24 hrs at 4 degree C followed by mass spectrometry analysis
Summary of the method: (§2)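 Intact-protein MS: 2.5 μM protein (TEAD4 217–434 with GST cleaved, TEAD4C367S, TEAD1 209–426, TEAD2 217–447 or TEAD3 210–427) incubated with 100 μM compound in PBS for 24 h at 4 °C. Samples were centrifuged to remove precipitate, desalted on a C3 reverse-phase column with a water/acetonitrile 0.1% formic acid gradient, and masses were read by Q-TOF. Adduct peaks were reported as percent.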

[2] = biological target: T1, YAP1-TEAD4 (Homo sapiens) (UniProt P46937+Q15561); assay: as §1, with “(217 to 434 residues)” for “C367S mutant”, “(DE3) cells/FAM-labelled” for “(DE3)/FAM-labelled”; summary of the method: as §2
YAP1-TEAD4 = YAP1-TEAD4 (Homo sapiens, UniProt Q15561); assay: (§3) Inhibition of GST-tagged TEAD4 (217 to 434 residues) (unknown origin) expressed in Escherichia coli BL21 (DE3) cells/FAM-labelled YAP1 (60 to 99 residues)(unknown origin) protein-protein interaction preincubated for 24 hrs at 4 degree C with TEAD4 followed by fluorescent labelled YAP1 addition by fluorescence polarization assay
Chain of YAP1-TEAD4 (P46937 whole entry, the tested form may be a part): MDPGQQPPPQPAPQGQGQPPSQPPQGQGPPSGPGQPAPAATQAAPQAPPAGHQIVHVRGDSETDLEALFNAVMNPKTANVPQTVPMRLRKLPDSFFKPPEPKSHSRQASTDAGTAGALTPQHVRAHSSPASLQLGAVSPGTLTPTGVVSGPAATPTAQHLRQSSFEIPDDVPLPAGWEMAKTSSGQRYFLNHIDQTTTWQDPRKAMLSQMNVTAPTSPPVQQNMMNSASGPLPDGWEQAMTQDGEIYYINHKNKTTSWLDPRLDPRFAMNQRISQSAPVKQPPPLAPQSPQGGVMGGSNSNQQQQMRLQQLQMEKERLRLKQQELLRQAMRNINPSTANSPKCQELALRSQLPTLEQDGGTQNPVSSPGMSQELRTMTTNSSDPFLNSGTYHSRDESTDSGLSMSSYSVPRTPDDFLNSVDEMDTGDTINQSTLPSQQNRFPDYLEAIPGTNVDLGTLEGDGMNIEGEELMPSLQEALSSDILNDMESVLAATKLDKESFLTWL
Chain of YAP1-TEAD4 (Q15561 whole entry, the tested form may be a part): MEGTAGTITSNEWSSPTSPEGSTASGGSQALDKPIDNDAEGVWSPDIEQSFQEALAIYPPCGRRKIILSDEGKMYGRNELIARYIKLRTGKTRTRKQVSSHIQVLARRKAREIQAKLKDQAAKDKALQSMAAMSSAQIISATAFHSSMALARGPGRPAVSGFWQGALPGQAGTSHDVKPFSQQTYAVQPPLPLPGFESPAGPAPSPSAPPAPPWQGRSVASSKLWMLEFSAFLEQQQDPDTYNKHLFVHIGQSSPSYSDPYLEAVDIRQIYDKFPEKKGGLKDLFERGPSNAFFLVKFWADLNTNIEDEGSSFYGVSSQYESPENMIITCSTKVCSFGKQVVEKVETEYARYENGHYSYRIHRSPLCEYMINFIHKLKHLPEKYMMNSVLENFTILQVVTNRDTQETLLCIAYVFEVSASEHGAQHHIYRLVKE
Summary of the method: (§4)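 FP: 64 nM TEAD4, TEAD4C367S, TEAD2 or TEAD3, or 250 nM TEAD1, was preincubated with compound for 24 h at 4 °C in PBS with 0.01% Triton X-100. FAM-YAP1 60–99 peptide (disulfide-crosslinked) was then added at 16 nM final. Polarization was read at ex 485/em 535 nm. Percent inhibition was taken relative to no-compound and no-protein controls. The single-point primary screen used 50 μM.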

Homo sapiens [3] = species: Homo sapiens; assay: as §3, with “TEAD4 C367S mutant” for “TEAD4 (217 to 434 residues)”, “TEAD4 C367S mutant” for “TEAD4”; summary of the method: as §4
[4] = biological target: T1, YAP1-TEAD4 (Homo sapiens); assay: as §3, with “interaction assessed as maximum inhibition at 50 uM” for “interaction”; summary of the method: as §4
[5] = biological target: T1, YAP1-TEAD4 (Homo sapiens); assay: (§5) Covalent inhibition of GST-tagged TEAD4 (217 to 434 residues) (unknown origin) expressed in Escherichia coli BL21 (DE3) cells/FAM-labelled YAP1 (60 to 99 residues)(unknown origin) protein-protein interaction assessed as second protein-compound adduct formation at 100 uM incubated for 24 hrs at 4 degree C followed by mass spectrometry analysis; summary of the method: as §2
[6] = biological target: T1, YAP1-TEAD4 (Homo sapiens); assay: as §5, with “additional” for “second”; summary of the method: as §2

inhibition (Homo sapiens [1]) | percent protein-compound adduct formation [2] | IC50 (YAP1-TEAD4) | Imax [4] | percent second protein-compound adduct [5] | percent protein-compound adduct formation [6] | Structure (SMILES) | inhibition (S2) | inhibition (Homo sapiens [3])
inactive | 32% | 4.8 µM | 41% |  |  | COc1ccc(C(C(=O)NC2CCCCCC2)N(Cc2cccs2)C(=O)CCl)cc1 (stereo not drawn) | inactive | inactive
inactive | 27% | 3.8 µM | 41% |  |  | Cc1ccc(C2CC(c3cccs3)=NN2C(=O)CCl)cc1 (stereo not drawn) | inactive | inactive
inactive | 15% | 4 µM | 40% |  |  | O=C(NCCc1ccccc1)C(c1cccs1)N(C(=O)CCl)c1ccc(Cl)cc1 (stereo not drawn) | inactive | inactive
 | 29% | 2 µM | 50% | 30% | 30% | Cc1ccc2c(c1)c1c3n2CCN(C(=O)CCl)C3CCC1 (stereo not drawn) | inactive | inactive
inactive | 12% | 13 µM | 67% | 20% | 30% | COc1ccc(CN(C(=O)CCl)C(C(=O)NC2CCCCC2)c2cccs2)cc1 (stereo not drawn) | inactive | inactive
inactive | 51% | 1.1 µM | 39% | 12% | 15% | COc1ccc(N(C(=O)CCl)C(C(=O)NCCc2ccccc2)c2cccs2)cc1Cl (stereo not drawn) | inactive | inactive
inactive | 38% | 5.9 µM | 52% | 21% |  | O=C(CCl)N1N=C(c2ccccc2)CC1c1ccccc1 (stereo not drawn) | inactive | inactive
inactive | 25% | 4.4 µM | 36% |  |  | COc1ccc(C(C(=O)NC2CCCCCC2)N(Cc2ccc(C)cc2)C(=O)CCl)cc1 (stereo not drawn) | inactive | inactive
 | 52% | < 1 µM | 50% | 23% |  | Cc1ccc(S(=O)(=O)N2CCN(C(=O)CCl)C2c2ccccc2)cc1 (stereo not drawn) | inactive | inactive
inactive | 37% | 5.5 µM | 45% |  |  | COc1ccc(CN(C(=O)CCl)C(C(=O)NC2CCCCCC2)c2ccc(OC)cc2)cc1 (stereo not drawn) | inactive | inactive
 | 75% | 1.9 µM | 49% | 25% |  | Cc1ccc(S(=O)(=O)N2CCN(C(=O)CCl)C2)cc1 | inactive | inactive
inactive | 27% | 1.5 µM | 41% |  |  | O=C(CCl)N1N=C(c2ccc(Br)cc2)CC1c1ccc(F)cc1 (stereo not drawn) | inactive | inactive
 | 54% |  |  | 31% |  | O=C(CCl)N1CCN(S(=O)(=O)c2ccc(Cl)cc2[N+](=O)[O-])CC1 | inactive | inactive
 | 73% | 4.9 µM | 49% |  |  | O=C(CCl)N1CCN(S(=O)(=O)/C=C/c2ccccc2)CC1 | inactive | inactive
inactive | 42% | 1.1 µM | 39% |  |  | COc1ccc(C2=NN(C(=O)CCl)C(c3cccc(OC)c3OC)C2)cc1 (stereo not drawn) | inactive | inactive
inactive | 31% | 7.4 µM | 49% |  |  | COc1ccc(C(C(=O)NC2CCCCCC2)N(Cc2ccccc2)C(=O)CCl)cc1 (stereo not drawn) | inactive | inactive
inactive | 32% | 7.8 µM | 67% | 10% |  | O=C(CCl)N1N=C2/C(=C/c3ccco3)CCCC2C1c1ccco1 (stereo not drawn) | inactive | inactive
inactive | 64% | 6 µM | 62% | 18% |  | O=C(CCl)N1N=C(c2ccc(Cl)cc2)CC1c1ccco1 (stereo not drawn) | inactive | inactive
inactive | 38% | 5.8 µM | 45% | 30% |  | COc1ccc(C2=NN(C(=O)CCl)C(c3nc4ccccc4[nH]3)C2)cc1 (stereo not drawn) | inactive | inactive
 | 38% | 22.8 µM | 48% |  |  | Cc1ccc(S(=O)(=O)N2CCN(C(=O)CCl)CC2)cc1C | inactive | inactive
inactive | 45% | 4.7 µM | 46% | 9% |  | O=C(CCl)N1N=C(c2cccs2)CC1c1cccs1 (stereo not drawn) | inactive | inactive
inactive | 47% | 10.5 µM | 42% |  |  | COc1ccc(C(C(=O)NCCc2ccccc2)N(Cc2cccs2)C(=O)CCl)cc1 (stereo not drawn) | inactive | inactive
